Screening results: PubChem, several laboratories
In the library only some 4.7% were active in any assay of this set; here they are far more common.
KCC2 mod: KCC2 (human) Cl- transport modulation; Q9H2X9; KCC2 cells, thallium flux FluoZin-2 fluorescence; B-score of Tl+ flux slope (higher = more flux/activation; lower = inhibition) at 10 µM; actives 2.2% (n = 190,000); AID 1456;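 active = thallium flux slope and its plate-corrected score both differing from the plate sample mean at a set confidence after two filtering rounds, in either direction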;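 also: slope of fluorescence scaled to starting intensity during 10 to 20 s after thallium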
Target sequence (Q9H2X9 whole entry, looked up): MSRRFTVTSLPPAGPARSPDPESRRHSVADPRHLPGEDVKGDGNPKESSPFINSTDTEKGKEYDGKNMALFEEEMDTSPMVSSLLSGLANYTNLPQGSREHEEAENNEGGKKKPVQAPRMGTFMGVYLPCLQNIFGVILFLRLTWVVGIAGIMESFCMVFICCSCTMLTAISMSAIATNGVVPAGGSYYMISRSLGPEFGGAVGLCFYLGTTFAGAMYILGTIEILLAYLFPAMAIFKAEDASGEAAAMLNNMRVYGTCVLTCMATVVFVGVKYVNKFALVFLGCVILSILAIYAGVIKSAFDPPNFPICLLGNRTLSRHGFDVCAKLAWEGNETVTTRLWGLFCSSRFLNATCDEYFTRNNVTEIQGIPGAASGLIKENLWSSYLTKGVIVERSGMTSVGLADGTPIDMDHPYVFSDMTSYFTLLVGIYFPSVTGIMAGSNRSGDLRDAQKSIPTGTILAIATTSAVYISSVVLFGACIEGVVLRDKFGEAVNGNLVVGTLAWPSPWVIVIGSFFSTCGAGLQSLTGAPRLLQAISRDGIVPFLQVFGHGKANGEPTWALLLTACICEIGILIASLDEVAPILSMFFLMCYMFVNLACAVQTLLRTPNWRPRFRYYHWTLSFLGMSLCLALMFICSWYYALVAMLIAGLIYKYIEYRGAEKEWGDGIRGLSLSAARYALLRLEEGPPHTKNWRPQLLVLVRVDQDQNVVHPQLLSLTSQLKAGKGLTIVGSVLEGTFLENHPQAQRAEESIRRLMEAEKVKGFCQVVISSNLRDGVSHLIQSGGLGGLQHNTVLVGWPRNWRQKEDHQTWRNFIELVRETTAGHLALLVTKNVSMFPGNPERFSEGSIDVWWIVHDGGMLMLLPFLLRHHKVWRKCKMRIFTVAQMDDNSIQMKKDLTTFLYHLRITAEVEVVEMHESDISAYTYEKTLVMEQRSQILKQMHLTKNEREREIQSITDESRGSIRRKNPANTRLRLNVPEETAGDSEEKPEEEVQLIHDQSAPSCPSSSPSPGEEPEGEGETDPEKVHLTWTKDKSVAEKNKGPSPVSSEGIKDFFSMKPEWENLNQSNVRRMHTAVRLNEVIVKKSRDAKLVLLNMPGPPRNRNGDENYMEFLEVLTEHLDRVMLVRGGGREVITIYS
RGS4 block: human RGS4 inhibition; HEK293 M3R/RGS4 inducible, Fluo-4 calcium flux; active compounds read high; triggered by carbachol at its EC20; B-score at 10 µM; actives 0.45% (n = 310,000);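 active = B-score, a plate-corrected calcium signal, over three deviations above library mean, with baseline fluorescence within five deviations of library mean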;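 also: RGS4 expression induced by doxycycline in cells with stable M3 receptor; B-score is computed from the integrated fluorescence ratio over baseline after carbachol; higher B-score means a larger calcium signal and so more RGS4 inhibition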
RGS4 pot: potentiators or activators of RGS4; HEK293 M3R/inducible RGS4, carbachol calcium flux Fluo4; active compounds read low; B-score at 10 µM; actives 0.92% (n = 310,000);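 active = B-score of the integrated calcium signal more than 4 SD below the library mean, with starting fluorescence not abnormally high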;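 also: negative B-score means reduced calcium response which marks RGS4 activation or potentiation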
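Assay system: HEK293 FlpIn-TREx cells, stable M3R, doxycycline-inducible RGS4 / Probe or stimulus: carbachol, ECmax concentration / Times: overnight RGS4 induction, 30 min dye load 37 °C, 20 min compound RT / Signal: kinetic calcium fluorescence imaging with Fluo4-AM dye, 2 µM / Measure: Agonist-evoked peak-minus-minimum fluorescence over baseline, integrated ratio, B score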
MrgX1 PAM: allosterically activates human MrgX1 receptor signaling. Q96LB2. MrgX1-HEK293, Fluo-4 calcium flux, FDSS; active compounds read high. B-score at 10 µM. actives 0.63% (n = 310,000). AID 588675;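 active = plate-corrected calcium response at least 3 library SD above typical, normal starting fluorescence, not activating the receptor alone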;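 also: compound read alongside a low EC10 to EC30 dose of BAM8-22 agonist; peak minus trough fluorescence over baseline measured at the second addition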
MrgX1 ag: activates human MrgX1 receptor signaling; Q96LB2; MrgX1-HEK293 cells, Fluo-4 calcium fluorescence, agonist mode; active compounds read high; actives 0.44% (n = 310,000); B-score at 10 µM;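 active = calcium response B-score plate-corrected fluorescence ratio at least 3 library SD, with starting fluorescence B-score inside 5 SD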
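Material – MrgX1-expressing HEK293 cells · Input – 15,000 cells seeded per well · Dosing – compound as first of three additions · Times – overnight seeding, then 1 h dark dye loading · Measured by – kinetic Fluo-4 NW fluorescence of intracellular calcium · Read-out – B-scored fluorescence response ratio · Benchmarks – positive and negative control wells on each plate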
MrgX1 antag: blocks BAM8-22 activation of human MrgX1 receptor | actives 1.3% (n = 310,000) | Q96LB2 | MRGX1-HEK293 calcium flux, Fluo-4, BAM8-22 antagonism; active compounds read low | B-score at 10 µM;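 active = calcium-response B-score plate-corrected more than 3 library SD below zero, starting fluorescence within 5 deviations, no agonist response on first addition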;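 also: peak minus trough fluorescence over baseline after final BAM8-22 challenge near maximal dose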
MrgX1 allo conf: human MrgX1 positive allosteric modulation, re-confirmation; shares compounds with MrgX1 PAM; MrgX1-HEK293, Fluo-4 calcium fluorescence, FDSS; activation (ratio percentage), % at 10 µM; actives 13% (n = 1,200); AID 602413;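 active = ratio at least 3 SD above the weak peptide control, stable starting fluorescence, no direct agonism earlier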;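 also: compound followed by low BAM8-22 agonist challenge near EC20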
MrgX1 ant reconf: confirmation of human MrgX1 receptor antagonists; shares compounds with MrgX1 antag; MrgX1-HEK293, BAM8-22 calcium flux, Fluo-4; active compounds read low; remaining BAM8-22 calcium response % of control (active compounds read low), % at 10 µM; actives 19% (n = 2,300); AID 602420;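 active = remaining agonist calcium response no higher than 100% minus 3 SD of agonist-only control wells, with starting fluorescence near control levels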;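 also: agonist BAM8-22 given at a near maximal EC90 to ECmax level; peak minus minimum fluorescence divided by baseline after agonist addition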
HEK293 Ca flux: activity in parental HEK293 cells lacking MrgX1. actives 2% (n = 4,000). fluorescence ratio F(max-min)/F0 at 10 µM. Fluo-4 calcium fluorescence, FDSS. shares compounds with MrgX1 antag. AID 624111;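 active = duplicate-averaged calcium fluorescence ratio at least three times the standard deviation of buffer wells, a nonspecific response in parental cells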
HEK293 Ca counter: MrgX1 allosteric activator counter-screen hit in parental HEK293 cells; fluorescence ratio F(max-min)/F0 at 10 µM; actives 0.4% (n = 4,000); shares compounds with MrgX1 antag; parental HEK293 calcium flux, Fluo-4 fluorescence ratio; active compounds read high; AID 624114;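 active = calcium fluorescence ratio, averaged over duplicates, at least 3 SD of the buffer-well ratio, meaning a nonspecific response in receptor-free cells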;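 also: untransfected parental HEK293 lacking MrgX1 used as counterscreen for MrgX1 allosteric activators; fluorescence change taken during the second addition on a kinetic imager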
HEK293 Ca cntr2: MrgX1 activator counter-screen hit in parental HEK293 cells; shares compounds with MrgX1 antag; Fluo-4 calcium fluorescence (FDSS); active compounds read high; fluorescence ratio F(max-min)/F0 at 10 µM; actives 8.7% (n = 4,000);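 active = calcium fluorescence ratio at least three times the spread of buffer wells, meaning a non-specific response in parental cells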
Numbers stand for hits; 0 = inactive; - = no result shown.

SMILES	KCC2 mod	RGS4 block	RGS4 pot	MrgX1 PAM	MrgX1 ag	MrgX1 antag	MrgX1 allo conf	HEK293 Ca flux	HEK293 Ca counter	HEK293 Ca cntr2	others
O=C(CSc1nnc(-c2ccc(OC(F)F)cc2)o1)NCc1cccs1	0	0	0	7.5	0	0	0	0	0	0
CC(/C=C/c1ccccc1)=N/NC(=O)c1cc([N+](=O)[O-])cc([N+](=O)[O-])c1	0	-	-	0	0	0	-	-	-	-
CCOC(=O)C1CCN(Cc2cc(=O)oc3c(C)c(C)ccc23)CC1	-	0	0	0	0	0	-	-	-	-
CCc1cccc(CC)c1NC(=S)Nc1cccc(Cl)c1Cl	0	0	0	25	0	0	0	0	0	0
Cc1ccccc1Nc1nc(N)nc(CN2CCN(Cc3ccc4c(c3)OCO4)CC2)n1	0	0	0	8	0	0	0	0	0	0
O=C(CSc1nc(C(F)(F)F)cc(=O)[nH]1)NCc1ccc2c(c1)OCO2	-	0	0	0	0	0	-	-	-	-
Cn1cnc(S(=O)(=O)NCc2ccc(Br)cc2)c1	-	0	0	0	0	0	-	-	-	-
N#CCc1nn2c3c(cnc2c1C#N)C(=O)CCC3	0	0	0	0	0	0	-	-	-	-
O=C(CN1CCC(O)(c2cccc(F)c2)CC1)NCCc1c[nH]c2ccccc12	0	0	0	7.6	0	0	0	0	0	0
Fc1ccc(-c2csc(NC3=NCCC3)n2)cc1	0	0	0	12	0	0	0	0	0	0
CC(C)[C@@H](COc1ccccc1)N1CCN(Cc2ccccc2)CCC1=O	-	0	0	14	0	0	0	0	0	0
N#CC1=C(N)Oc2cc(O)ccc2C1c1ccncc1 (centres undefined)	-	0	0	0	0	0	-	-	-	-
O=C(Nc1cccc(-c2cn3ccccc3n2)c1)c1ccccc1	0	0	0	6.8	0	0	8.4%	0	0	0
O=C(NC1CCCCC1)c1ccccc1C(F)(F)F	0	0	0	8.6	0	0	0	0	0	0
N#Cc1ccc(OCC(O)CN2CCN(c3ncc(C(F)(F)F)cc3Cl)CC2)cc1 (centres undefined)	-	0	0	0	0	0	-	-	-	-
COc1ccc(CNC(C)CCc2ccccc2)cc1 (centres undefined)	-	0	0	0	0	0	-	-	-	-
Cn1c(=O)c2c(nc(CN3CCc4ccccc4C3)n2Cc2ccccc2F)n(C)c1=O	-	0	0	25	0	0	38%	0	0	0
COC(=O)Cn1ccc2cc(S(=O)(=O)N3CCCCC3)ccc21	-	0	0	0	0	0	-	-	-	-
CCOC(=O)c1c(-c2ccc(C)cc2)csc1NC(=O)C1CCCO1 (centres undefined)	0	0	0	13	0	0	19%	0	0	0
Cc1cc(F)ccc1NC(=O)c1cnccn1	0	0	0	11	0	0	0	0	0	0
CN(C)Cc1c(C(=O)N/N=C/c2ccco2)nnn1-c1nonc1N	-	0	0	0	0	0	-	-	-	-
O=C1C(=O)N(CCN2CCOCC2)C(c2ccncc2)/C1=C(/O)c1ccc2c(c1)OCO2 (centres undefined)	0	0	0	7.7	0	0	0	0	0	0
Nc1ccc(O)c(-c2nc3ccccc3s2)c1	-	0	0	0	0	0	-	-	-	-
COc1cc(/C=C2/C(=O)N(c3ccc(Br)cc3)N=C2C)cc(OC)c1OC	-	0	0	-	-	-	-	-	-	-
COc1cccc(NC(=O)c2ccnc(N3CCC(C(=O)NCc4cc(OC)ccc4OC)CC3)c2)c1	-	0	0	0	0	0	-	-	-	-
SMILES	KCC2 mod	RGS4 block	RGS4 pot	MrgX1 PAM	MrgX1 ag	MrgX1 antag	MrgX1 allo conf	HEK293 Ca flux	HEK293 Ca counter	HEK293 Ca cntr2	others
Nc1cc(Nc2ccc(Br)cc2)nc(N)n1	0	0	0	7.5	0	-8.6	0	0	0	0	MrgX1 ant reconf=0
Fc1cccc(-c2cc3nc4c(c(N5CCC6(CC5)OCCO6)n3n2)CCCC4)c1	0	0	0	7.6	0	0	0	0	0	0
CCOC(=O)Cc1csc(NC(=O)c2ccc(Br)o2)n1	-	0	0	16	0	0	0	0	0	0
CC1CCN(C(=O)COC(=O)C2CCN(S(=O)(=O)c3ccc(Cl)c(C(F)(F)F)c3)CC2)CC1	-	0	0	0	0	0	-	-	-	-
Cc1cccc(N=C2CSC(=O)N2)c1	0	0	0	7.4	0	0	0	0	0	0
CN(Cc1ccc(N(C)C)cc1)C(=O)c1cc2ccccc2o1	-	0	0	12	0	0	8.2%	0	0	0
Cc1ccc(NC(=O)CNC(=O)c2cccc(C)c2)nc1	-	0	0	0	0	0	-	-	-	-
O=C(O)c1ccccc1C(=O)OCCCc1ccncc1	-	0	0	0	0	0	-	-	-	-
Cc1cc(F)ccc1S(=O)(=O)N1CCCOC1CNC(=O)C(=O)NCc1ccccn1 (centres undefined)	-	0	0	0	0	0	-	-	-	-
CC(C)(C#N)Cc1cc(CC(C)(C)C#N)cc(C(C)(C)C)c1	-	0	0	0	0	0	-	-	-	-
Cc1ccc(C2(C)NC(=O)N(CC(=O)N(C)CC(=O)Nc3cccc4ccccc34)C2=O)cc1 (centres undefined)	-	0	0	0	0	0	-	-	-	-
CCc1nonc1NC(=O)COc1ccc(Cl)c(C)c1	-	0	0	12	0	0	0	0	0	0
CCc1ccc(N(C(=O)c2csnn2)C(C(=O)NC2CCCC2)c2cccnc2)cc1 (centres undefined)	-	0	0	0	0	0	-	-	-	-
CCc1ccc2c(c1)[C@H]1OCC[C@H]1[C@@H](c1cccs1)N2	0	0	0	9.5	0	0	0	0	0	0
Nc1nc(C23CC4CCC(CC(C4)C2)C3)cs1	0	0	0	7.1	0	0	0	0	0	0
COc1ccccc1COc1ccc2c(C)c(CC(=O)O)c(=O)oc2c1C	-	0	0	13	0	0	0	0	0	0
